For experiment [1], the system named is Bacillus. Put plainly: Antibacterial activity against Bacillus proteus ATCC 13315 after 24 hrs by NCCLS two fold broth microdilution method. The class given is functional. The note with it: ATCC 13315, 24 h. In short, it runs like this:
(§1)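 Two-fold serial broth microdilution in 96-well plates following NCCLS. Compounds were dissolved in DMSO as stocks, then diluted in Mueller–Hinton broth to final concentrations of 0.5–512 µg/mL. Plates were inoculated and incubated at 37 °C for 24 h, with growth read visually and spectrophotometrically. MIC was taken as the lowest concentration giving complete growth inhibition. Run in triplicate, with a DMSO-plus-inoculum solvent control.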

For experiment [2], the system named is Cyberlindnera jadinii. Briefly: Antifungal activity against Candida utilis after 24 hrs by NCCLS two fold broth microdilution method. The format is functional. The note with it: Williopsis jadinii. In short, it runs like this:
(§2)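 Two-fold serial microdilution following NCCLS. A spore suspension in sterile distilled water was prepared from one-day-old cultures grown on Sabouraud agar and adjusted to a final 1–5 × 10^3 spores/mL. DMSO stocks were diluted in RPMI 1640 to eleven concentrations (0.5–512 µg/mL), inoculated and held at 35 °C for 24 h. Growth was read visually and spectrophotometrically, MIC was the lowest concentration with complete inhibition, and runs were in triplicate.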

The subject of experiment [3] is Salmonella typhi. Put plainly: Antibacterial activity against Bacillus typhi after 24 hrs by NCCLS two fold broth microdilution method. The class given is functional, Salmonella enterica subsp. enterica serovar Typhi. The conditions noted are these: Salmonella enterica. In short, it runs like this: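 Two-fold serial broth microdilution per NCCLS. DMSO stocks diluted in Mueller–Hinton broth to 512, 256, 128, 64, 32, 16, 8, 4, 2, 1, 0.5 µg/mL. Chloromycin and norfloxacin as reference drugs; DMSO with inoculum, no drug, as solvent control. Incubation 37 °C for 24 h. Growth read visually and spectrophotometrically. MIC is the lowest concentration completely inhibiting growth; triplicate.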

Experiment [4] deals with Escherichia coli. Briefly: Antibacterial activity against Escherichia coli ATCC 8099 after 24 hrs by NCCLS two fold broth microdilution method. The class given is functional. The conditions noted are these: ATCC 8099, 24 h. The essentials: (§3)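 Two-fold serial broth microdilution in 96-well plates following NCCLS. Plates were inoculated and incubated at 37 °C for 24 h, with growth read visually and spectrophotometrically. MIC was taken as the lowest concentration giving complete growth inhibition. Run in triplicate, with a DMSO-plus-inoculum solvent control.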

The subject of experiment [5] is Pichia norvegensis. Briefly: Antifungal activity against Candida mycoderma after 24 hrs by NCCLS two fold broth microdilution method. The class given is functional.
Experiment [6] has as its system Staphylococcus aureus. Briefly: Antibacterial activity against methicillin-resistant Staphylococcus aureus N315 after 24 hrs by NCCLS two fold broth microdilution method. The format is functional. The note with it: N315, 24 h. In short, it runs like this:
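Two-fold serial broth microdilution per NCCLS. Chloromycin and norfloxacin as reference drugs; DMSO with inoculum, no drug, as solvent control. Incubation 37 °C for 24 h. Growth read visually and spectrophotometrically. MIC is the lowest concentration completely inhibiting growth; triplicate.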

For experiment [7], the system named is Staphylococcus aureus. Put plainly: Antibacterial activity against Staphylococcus aureus ATCC 25923 after 24 hrs by NCCLS two fold broth microdilution method. The conditions noted are these: ATCC 25923, 24 h. The format is functional. The essentials: as §1
Experiment [8] relates to Micrococcus luteus. Put plainly: Antibacterial activity against Micrococcus luteus ATCC 4698 after 24 hrs by NCCLS two fold broth microdilution method. The format is functional. The note with it: NCTC 2665, 24 h. The essentials:
as §1

Experiment [9] has as its system Candida albicans. Briefly: Antifungal activity against Candida albicans ATCC 76615 after 24 hrs by NCCLS two fold broth microdilution method. The note with it: ATCC 76615, 24 h. The format is functional. The essentials:
as §2

Experiment [10] has as its system Bacillus subtilis. Briefly: Antibacterial activity against Bacillus subtilis ATCC 21216 after 24 hrs by NCCLS two fold broth microdilution method. The format is functional. The note with it: ATCC 21216, 24 h. In short, it runs like this: as §1
Experiment [11] concerns Aspergillus flavus. Put plainly: Antifungal activity against Aspergillus flavus after 24 hrs by NCCLS two fold broth microdilution method. The class given is functional. In short, it runs like this: as §2
Experiment [12] relates to Saccharomyces cerevisiae. Briefly: Antifungal activity against Saccharomyces cerevisiae after 24 hrs by NCCLS two fold broth microdilution method. The format is functional. The essentials:
as §2

For experiment [13], the system named is Pseudomonas aeruginosa. Put plainly: Antibacterial activity against Pseudomonas aeruginosa ATCC 27853 after 24 hrs by NCCLS two fold broth microdilution method. The conditions noted are these: ATCC 27853, 24 h. The format is functional. The essentials:
as §3

The results in this text go back to ChEMBL document CHEMBL4138085, “Design, synthesis and antimicrobial evaluation of novel benzimidazole-incorporated sulfonamide analogues” (Eur J Med Chem, 2017).

Structures are written as SMILES. Values after ≈ are worked out from the molar mass of the structure shown.

As for `CC(=O)Nc1ccc(S(=O)(=O)Cc2nc3ccccc3n2Cc2cccc(F)c2)cc1`, the MIC in experiment [1] was found to be 256 µg/mL (≈ 585 µM); in experiment [2] it was 512 µg/mL (≈ 1170 µM); in [3], 128 µg/mL (≈ 293 µM); in experiment [4], 128 µg/mL (≈ 293 µM); in experiment [5], 512 µg/mL (≈ 1170 µM); in experiment [6] it was 256 µg/mL (≈ 585 µM). Moreover, the MIC in experiment [7] was determined as 512 µg/mL (≈ 1170 µM); in experiment [8], 512 µg/mL (≈ 1170 µM); in experiment [9] it was 256 µg/mL (≈ 585 µM); in experiment [10], 512 µg/mL (≈ 1170 µM); in experiment [11] it was 256 µg/mL (≈ 585 µM); in experiment [12], 32 µg/mL (≈ 73.1 µM). For the same molecule, in [13], the MIC came to 256 µg/mL (≈ 585 µM).
As to `CC(=O)Nc1ccc(S(=O)(=O)Cc2nc3ccccc3n2Cc2cccc(Cl)c2)cc1`, the MIC in experiment [1] was 128 µg/mL (≈ 282 µM); in [2] it was 512 µg/mL (≈ 1130 µM); in [3], 128 µg/mL (≈ 282 µM); in experiment [4] it was 64 µg/mL (≈ 141 µM); in [5] it was 256 µg/mL (≈ 564 µM); in experiment [6], 128 µg/mL (≈ 282 µM). The MIC came to 32 µg/mL (≈ 70.5 µM) in experiment [7]; 64 µg/mL (≈ 141 µM) in [8]; 512 µg/mL (≈ 1130 µM) in experiment [9]; 128 µg/mL (≈ 282 µM) in experiment [10]; 256 µg/mL (≈ 564 µM) in experiment [11]; 128 µg/mL (≈ 282 µM) in experiment [12]. This molecule returned an MIC in [13] of 256 µg/mL (≈ 564 µM).
For the molecule `CC(=O)Nc1ccc(S(=O)(=O)Cc2nc3ccccc3n2CCCCCn2c3ccccc3c3ccccc32)cc1`, the minimum inhibitory concentration (MIC) was 512 µg/mL (≈ 907 µM) in experiment [1]; 512 µg/mL (≈ 907 µM) in experiment [2]; 64 µg/mL (≈ 113 µM) in experiment [3]; 512 µg/mL (≈ 907 µM) in experiment [4]; 32 µg/mL (≈ 56.7 µM) in [5]; 512 µg/mL (≈ 907 µM) in [6]. The minimum inhibitory concentration (MIC) turned out to be 256 µg/mL (≈ 453 µM) in experiment [7]; 128 µg/mL (≈ 227 µM) in experiment [8]; 512 µg/mL (≈ 907 µM) in [9]; 512 µg/mL (≈ 907 µM) in experiment [10]; 128 µg/mL (≈ 227 µM) in experiment [11]; 32 µg/mL (≈ 56.7 µM) in experiment [12]. In experiment [13], this molecule registered an MIC of 16 µg/mL (≈ 28.3 µM).
`CC(=O)Nc1ccc(S(=O)(=O)Cc2nc3ccccc3n2Cc2ccc(Cl)c(Cl)c2)cc1`: the MIC in experiment [1] turned out to be 128 µg/mL (≈ 262 µM); in experiment [2], 512 µg/mL (≈ 1050 µM); in experiment [3], 512 µg/mL (≈ 1050 µM); in [4], 256 µg/mL (≈ 524 µM); in experiment [5], 512 µg/mL (≈ 1050 µM); in [6] it was 512 µg/mL (≈ 1050 µM). Also, the MIC came out at 64 µg/mL (≈ 131 µM) in experiment [7]; 256 µg/mL (≈ 524 µM) in experiment [8]; 64 µg/mL (≈ 131 µM) in [9]; 128 µg/mL (≈ 262 µM) in [10]; 16 µg/mL (≈ 32.8 µM) in experiment [11]; 32 µg/mL (≈ 65.5 µM) in experiment [12]. For the same molecule, the MIC in experiment [13] stood at 512 µg/mL (≈ 1050 µM).
On to `CC(=O)Nc1ccc(S(=O)(=O)Cc2nc3ccccc3n2Cc2ccccc2F)cc1`, for which the minimum inhibitory concentration (MIC) was 128 µg/mL (≈ 293 µM) in experiment [1]; 32 µg/mL (≈ 73.1 µM) in experiment [2]; 64 µg/mL (≈ 146 µM) in [3]; 256 µg/mL (≈ 585 µM) in [4]; 512 µg/mL (≈ 1170 µM) in [5]; 128 µg/mL (≈ 293 µM) in experiment [6]. Besides, the MIC in experiment [7] was 512 µg/mL (≈ 1170 µM); in experiment [8], 32 µg/mL (≈ 73.1 µM); in experiment [9], 256 µg/mL (≈ 585 µM); in experiment [10], 64 µg/mL (≈ 146 µM); in experiment [11] it was 64 µg/mL (≈ 146 µM); in [12], 512 µg/mL (≈ 1170 µM). Further, the minimal inhibitory concentration (MIC) in experiment [13] is 128 µg/mL (≈ 293 µM).
Consider `CCn1c(CS(=O)(=O)c2ccc(NC(C)=O)cc2)nc2ccccc21`, for which the MIC in experiment [1] was determined as 64 µg/mL (≈ 179 µM); in [2] it was 64 µg/mL (≈ 179 µM); in experiment [3], 64 µg/mL (≈ 179 µM); in [4], 256 µg/mL (≈ 716 µM); in [5], 256 µg/mL (≈ 716 µM); in experiment [6], 128 µg/mL (≈ 358 µM). The MIC in experiment [7] is 128 µg/mL (≈ 358 µM); in experiment [8], 128 µg/mL (≈ 358 µM); in experiment [9] it was 64 µg/mL (≈ 179 µM); in experiment [10], 32 µg/mL (≈ 89.5 µM); in experiment [11], 64 µg/mL (≈ 179 µM); in [12], 512 µg/mL (≈ 1430 µM). In experiment [13], this molecule came in with an MIC of 32 µg/mL (≈ 89.5 µM).
`CCCCCCCn1c(CS(=O)(=O)c2ccc(N)cc2)nc2ccccc21`: the minimal inhibitory concentration (MIC) in experiment [1], in experiment [2], in [3], in experiment [4], in experiment [5] and in experiment [6] was 512 µg/mL (≈ 1330 µM) each time. For the same molecule, the MIC was 512 µg/mL (≈ 1330 µM) in experiment [7]; 128 µg/mL (≈ 332 µM) in experiment [8]; 512 µg/mL (≈ 1330 µM) in [9]; 512 µg/mL (≈ 1330 µM) in experiment [10]; 512 µg/mL (≈ 1330 µM) in [11]; 64 µg/mL (≈ 166 µM) in [12]. This molecule also registered an MIC in [13] of 512 µg/mL (≈ 1330 µM).
